The source of these data is ChEMBL document CHEMBL4513216, “Probing the Open Global Health Chemical Diversity Library for Multistage-Active Starting Points for Next-Generation Antimalarials” (ACS Infect Dis, 2020).

This data set can be described thus: Toxicity liver stage against HepG2, at 10uM. Further details: test concentration 10 uM, cell line HepG2-A16-CD81EGFP. Type of data set: cell-based. The following applies: human, HepG2-A16-CD81EGFP cells; read-out: INHIBITION
Put shortly:
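Uninfected HepG2-A16-CD81EGFP cells, 3 × 10^3 per well, 1536-well, plated on prespotted compound at 10 μM final, parasite-free screening media added to match infected plates; puromycin 10 μM positive, DMSO 0.5% negative; run in parallel with 48 h PbLuc assay at 37 °C, 5% CO2; viability by CellTiter-Glo luminescence, normalized to controls.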

For `O=C(c1ccn(-c2cccc(Cl)c2)n1)N1CCN(CCO)CC1`, the cytotoxicity at 10 µM was -17.1%.
As to `COCC(=O)N1CCCC(C(=O)NCc2cc(CC(C)C)on2)C1` (stereo unspecified), the cytotoxicity at 10 µM came to 10.6%.
Turning to `COc1ccc(C(=O)NCc2ccco2)nn1`, the cytotoxicity at 10 µM is -2.14%.
For the compound `CCOC1CCN(C(=O)c2csc(S(N)(=O)=O)c2)CC1`, the cytotoxicity at 10 µM was -11.4%.
With `CS(=O)(=O)NCC1CCCN(Cc2ccccc2F)C1` (stereo unspecified), the cytotoxicity at 10 µM is -3.65%.
Consider `CN(C)C(=O)[C@@H]1C[C@@H]2CCN(Cc3nccs3)C[C@@H]2O1`, for which the cytotoxicity at 10 µM is 2.67%.
Consider `NC(=O)c1ccnc(N2CCCC(CO)(Cc3ccccc3)C2)c1` (stereo unspecified), for which the cytotoxicity at 10 µM was 11.6%.
As for `Cc1c(Cl)c(CN2CCCC2Cn2cncn2)nc2ccccc12` (stereo unspecified), the figure is -13.3%; as for `CCc1cnc(CN(C)C2CCN(CC3CCOCC3)C2)o1` (stereo unspecified), -13.4%; as for `CN(C)CCN1CCO[C@@H]2CN(C(=O)Cc3ccsc3)CC[C@@H]2C1`, -119%.
As for `Cn1nc(CN2CCCCC2)c2c1CN(C(=O)c1cccc(Cl)c1)C2`, the figure is -1.35%.
Take `Cc1cc(C(F)(F)F)nc(C2(C)CCCN2CC(N)=O)n1` (stereo unspecified): the cytotoxicity at 10 µM was found to be 6.62%.
Regarding `Cc1csc(CN(C)C2CCN(c3sccc3C#N)C2=O)n1` (stereo unspecified), the cytotoxicity at 10 µM amounted to 5.44%.
As for `Cc1cccc(CN2C[C@@H]3CN(C(=O)c4cnccn4)C[C@@H]3C2=O)n1`, the figure is 3.14%; as for `CCCc1noc(CCC(=O)N2CCN(C)CC2c2ccccc2)n1` (stereo unspecified), -7.47%; as for `COc1c(C2CCCN2c2ncnc3sccc23)c(C)nn1C` (stereo unspecified), 21.5%.
With `CCNC(=O)[C@@H]1C[C@@H](NC(=O)Cc2cc(C)no2)CN1Cc1ccsc1`, the cytotoxicity at 10 µM was 5.62%.
As for `Cc1noc(C(C)N2CCN(CCOCC(F)(F)F)CC2)n1` (stereo unspecified), the figure is -1.4%; as for `CN(C)[C@@H]1CO[C@H](CNC(=O)Nc2ccccc2)[C@H]1O`, -0.713%.
As for `Nc1nc(C2CCN(C(=O)c3cnccn3)CC2)cs1`, the figure is -7.33%; as for `Cn1cc(CNC2CCc3ncnn3C2)c(-c2cccnc2)n1` (stereo unspecified), -5.92%; as for `CS(=O)(=O)CCCNC(=O)C1(c2cccc(Cl)c2)CC1`, -2.26%.
As to `Cc1ccc(-c2nc3cc(S(=O)(=O)N4CCCC4)ccc3n2C)o1`, the cytotoxicity at 10 µM was 1.38%.
On to `COc1ccc(CC(=O)NC2(C)CCS(=O)(=O)C2)cc1F` (stereo unspecified), for which the cytotoxicity at 10 µM was 2.05%.
`Cc1cc(C(=O)N2CCN(c3nc4c(C(C)C)cccc4s3)CC2)no1`: the cytotoxicity at 10 µM stood at 16.7%.
For the compound `CN(C)S(=O)(=O)CCCN1CCc2c(ncn2C2CC2)C1`, the cytotoxicity at 10 µM is -10.5%.
In the case of `O=C(COCc1ccccc1)N1CCCC(n2cncn2)C1` (stereo unspecified), the cytotoxicity at 10 µM was -8.6%.
As for `CC(Cc1ccccc1Br)NC(=O)CCS(C)(=O)=O` (stereo unspecified), the figure is -4.44%.
As for `Cn1cnc(S(=O)(=O)NCC2(O)CCc3ccccc32)c1` (stereo unspecified), the figure is 11.6%; as for `CCNc1ccnc(NC2CCN(S(C)(=O)=O)CC2)n1`, -5.16%.
Regarding `CC(C)NC(=O)N1CCC2(COCc3cnc(N4CCOCC4)nc32)C1` (stereo unspecified), the cytotoxicity at 10 µM is -8.75%.
`COc1ccc(CC(=O)N2CCCC(n3cccn3)C2)cc1F` (stereo unspecified): the cytotoxicity at 10 µM was -4.62%.
As for `CCN1Cc2c(C(=O)NCC3CC3)ncn2-c2ccccc2S1(=O)=O`, the cytotoxicity at 10 µM was -12.2%.
For the compound `Cc1cccc(-c2c[nH]c(C3CCCN3C(=O)C3CCOCC3)n2)c1` (stereo unspecified), the cytotoxicity at 10 µM came to 1.92%.
Take `COc1ccc(F)cc1-c1nc2c([nH]1)c(C1CC1)nn2C`: the cytotoxicity at 10 µM was -2.18%.
`COCCOCC(C)NC(=O)COc1nn(C)c2nc(C)cc(C)c12` (stereo unspecified): the cytotoxicity at 10 µM is -3.85%.
Then `c1cnc(-c2nn3c(CN4CCCCCC4)nnc3s2)cn1`, with 10.8%; and `COc1cccc(S(=O)(=O)CCN2CCC3(CC2)OCCO3)c1`, with 4.62%.
As for `O=C(CCO)N1C[C@@H]2CC[C@H]1CN(C1Cc3ccccc3C1)C2`, the figure is -0.608%; as for `CCn1cc(CN2CCCC2c2nc(C(C)C)no2)cc1C#N` (stereo unspecified), 1.44%; as for `CC(C)(C)OC(=O)N1CCN(c2cccnc2)CC1C(=O)O` (stereo unspecified), -13.7%.
With `CC(=O)Nc1ccc2nn(C(C)C)cc2c1`, the cytotoxicity at 10 µM was -145%.
As to `Cc1ccc(S(=O)(=O)N2CCOCC2C(N)=O)c(F)c1` (stereo unspecified), the cytotoxicity at 10 µM was -5.22%.
Then `O=C(Nc1ccccc1CCO)c1cccc(CN2CC[C@H](O)C2)c1`, with 8.77%; and `COc1ccc(OC)c2c(C)cc(N(CCO)CCO)nc12`, with -114%.
Then `COCCCN1C(=O)CC[C@H]2CN(Cc3ncc[nH]3)CC[C@H]21`, with -0.462%.
As for `CCNc1ncc(C(=O)NC2CCSC2)cn1` (stereo unspecified), the cytotoxicity at 10 µM was -8.85%.
As for `CCCN1CCCN(C(=O)c2oc(C)nc2C)CC1`, the figure is 24.3%; as for `COc1ccc(NC(=O)CNc2ccc(Br)cc2F)cc1`, 0.795%; as for `Cc1ccc(NC(=O)N2CC(C(=O)NC(C)C)C3(CCOCC3)C2)cc1` (stereo unspecified), -74.3%.
Then `CC(NCc1ccccc1Br)c1ccc2[nH]c(=O)[nH]c2c1` (stereo unspecified), with -6.12%.
With `CC(Cn1ccnc1)NC(=O)Nc1ccccn1` (stereo unspecified), the cytotoxicity at 10 µM is -16.4%.
As to `CC(C)c1ncc(-c2cc(C3CCC3)nc(N)c2C#N)cn1`, the cytotoxicity at 10 µM is -16.1%.
For `c1cncc(CNCc2cccs2)c1`, the cytotoxicity at 10 µM stood at 10.1%.
Then `C[C@@H]1CN(Cc2cccc(F)c2)C[C@]12CCN(Cc1cccnc1)C2=O`, with -2.6%; and `O=S(=O)(c1ccccc1)N1CCC2(CCCN2Cc2ccccc2Cl)C1` (stereo unspecified), with -74.5%; and `CSc1ccc(C(=O)N2CCOCC2c2c(C)n[nH]c2C)o1` (stereo unspecified), with -10.3%.
Turning to `CCS(=O)(=O)N1CCN(C(=O)NC(C)C)CC2(CC(=O)N(C)C2)C1` (stereo unspecified), the cytotoxicity at 10 µM came to 6.62%.
As for `CN1CC2(CCN(CC3CC3)CC2)COc2ccccc2S1(=O)=O`, the figure is -0.697%.
Then `Cc1ccc(-c2ccnc3cc(CC(=O)N4CCN(C)CC4)nn23)cc1`, with -1.72%.
As for `Cc1cnn(CC2CCCN2c2ncnc3c2CCC3)c1` (stereo unspecified), the figure is 7.84%; as for `COC(=O)c1ccccc1S(=O)(=O)NC(=O)c1cccc2c1OCCO2`, -12.5%; as for `NC(=O)C1CCN(C(=O)c2cc(S(=O)(=O)N3CCCC3)cs2)CC1`, -43.9%.
As for `COc1ccc2oc(C(C)NC(=O)NCc3noc(C)n3)c(C)c2c1` (stereo unspecified), the cytotoxicity at 10 µM came to 5.08%.
Then `O=C(CN(CC(O)c1ccc(F)cc1)C1CC1)NC(C1CC1)C1CC1` (stereo unspecified), with 11.8%; and `CCS(=O)(=O)c1ncc(CN2CCSCC2)n1CCc1ccccc1`, with -1.95%; and `O=C(c1ccncc1)N1CCOC2(CCCN(c3nncs3)C2)C1` (stereo unspecified), with -98%.
On to `Cn1ccnc1CNC1CCCOc2c1ccc1ccccc21` (stereo unspecified), for which the cytotoxicity at 10 µM came out at 13.3%.
For `CC1N(CC2CC2)C(=O)COC12CCN(C(=O)c1ccno1)CC2` (stereo unspecified), the cytotoxicity at 10 µM is 0.104%.
Take `CN(C)CC1(O)CCN(C(=O)c2cnc(-c3ccccn3)nc2)C1` (stereo unspecified): the cytotoxicity at 10 µM turned out to be 4.82%.
Turning to `Cc1cccc(-n2cnc(Cl)c2C(=O)O)c1`, the cytotoxicity at 10 µM was -1.26%.
